# Screening results deposited in PubChem by Broad Institute.
# CAL PDZ FP-1 = CAL PDZ (human) peptide binding inhibition; Q9HD26; 300,000 tested, 0.92% active; purified CAL PDZ, TMR-peptide fluorescence polarization, 1 h; inhibition, % at 24.9 µM;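 active = mean inhibition of at least 30% with at least half of replicates also reaching 30%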;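 note: 0% = DMSO neutral control and 100% = excess unlabeled competitor peptide PRC23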
# SR-BI DiI inh = mouse SR-BI HDL lipid transfer inhibition. Q61009. ldlA[mSR-BI] CHO cells, DiI-HDL uptake fluorescence, 3 h. inhibition, % at 12.5 µM. 320,000 tested, 0.96% active;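 active = mean replicate inhibition of at least 70% and a set share of replicates each scoring 70 or more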;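 note: 0% = median of neutral control wells and 100% = median of positive control wells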
# Target sequence (Q61009 whole entry, looked up): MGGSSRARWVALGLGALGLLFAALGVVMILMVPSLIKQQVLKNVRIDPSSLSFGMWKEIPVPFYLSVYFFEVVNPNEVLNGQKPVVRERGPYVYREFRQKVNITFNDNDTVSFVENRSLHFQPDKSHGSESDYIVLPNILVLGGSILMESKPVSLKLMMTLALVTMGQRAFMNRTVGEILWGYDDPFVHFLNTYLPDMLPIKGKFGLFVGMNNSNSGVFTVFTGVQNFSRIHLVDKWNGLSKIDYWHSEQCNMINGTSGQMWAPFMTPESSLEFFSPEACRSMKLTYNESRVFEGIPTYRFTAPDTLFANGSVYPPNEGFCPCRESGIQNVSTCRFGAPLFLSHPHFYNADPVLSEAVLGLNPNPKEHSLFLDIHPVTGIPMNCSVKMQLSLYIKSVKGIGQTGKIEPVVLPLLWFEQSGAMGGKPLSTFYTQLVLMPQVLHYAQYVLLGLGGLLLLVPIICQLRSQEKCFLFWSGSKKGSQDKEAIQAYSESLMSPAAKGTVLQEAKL
# CAL PDZ FP-2 = blocks peptide binding to human CAL PDZ domain; Q9HD26; purified CAL PDZ, TMR-peptide fluorescence polarization, 1 h; inhibition, % at 20 µM; 330,000 tested, 0.02% active;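 active = highest replicate inhibition of at least 40%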;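 note: plate controls were DMSO neutral control wells for no effect and unlabeled competitor peptide control wells for full effect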
#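 Material: tagged CAL PDZ domain; buffer or medium: 25 mM sodium phosphate pH 7.4, 150 mM NaCl, TCEP, IgG, Thesit; compound dosing: single point, 20 µM; schedule: 1 h incubation at room temperature before polarization reading; measured by: FP readout, S and P plane fluorescence; read-out basis: percent inhibition from loss of millipolarization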
# SR-BI uptake up = enhances SR-BI lipid uptake from DiI-HDL; CHO ldlA[mSR-BI] cells, DiI-HDL uptake fluorescence, 3 h; 100 = double the neutral-control signal; activation, % at 12.5 µM; 320,000 tested, 0.096% active; AID 504775;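 active = mean replicate activation of at least 60% and every replicate at or above 60%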;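 note: 0% = median plate neutral-control signal and 100% = twice that signal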
#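 Assay system: LDL receptor-deficient CHO ldlA cells overexpressing murine SR-BI / Medium: BSA-supplemented, HEPES-buffered Ham's F12, pH 7.4 / Probe or stimulus: DiI-labelled HDL at 10 µg/mL final / Timing: compound with DiI-HDL co-incubation, 3 h at 37 °C / Technique: bottom-read cell fluorescence after medium removal, ex 550/em 595 nm / Measure: HDL uptake via cellular fluorescence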
# dFosB act = enhances mouse delta FosB homodimer DNA binding; 340,000 tested, 0.99% active; activation, % at 25 µM; P13346; purified delta FosB, TAMRA-CDK5 oligo fluorescence polarization; percent of positive-control signal above neutral wells;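 active = mean activation above about 17%, with every replicate also reaching it, limit read from the data, passing the limit was not always enough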
# An asterisk follows results filed as active; . = no result given. Shown are actives, neighbours in structure and some others; about 2.8% of the full set was active somewhere.
SMILES,CAL PDZ FP-1,SR-BI DiI inh,CAL PDZ FP-2,SR-BI uptake up,dFosB act
CCCNC(=O)CSc1nc2ccccc2c(=O)n1CCC,.,10,-1,-10,-4
Cc1cccc2[nH]c(CN(C)C(=O)C3CCC(=O)N(C4CC4)C3)nc12 (centres undefined),43*,-6,-1,6,-2
CSc1cccc(NC(=S)Nc2ccc(F)cc2)c1,0,11,-1,-11,-8
CCc1ccc(CCC(=O)Nc2ccc(Cl)cc2)o1,-1,11,-1,-11,6
COc1cc(C2C(=O)c3ccccc3C2=O)ccc1O,-2,13,1,-13,-6
CSc1cccc(NC(=S)NN(C)C)c1,64*,-4,0,4,-1
CC(C)(C)c1ccc(C(=O)NC(=S)Nc2nc3c(s2)CCCC3)cc1,-3,39,-3,-39,-10
O=c1[nH]cnc2c1sc1nc3c(c(-c4ccc(Cl)cc4)c12)CCC3,.,29,-15,-29,-23
CCOc1cc(C2Nc3cccc4cccc(c34)N2)ccc1O,-2,49,1,-49,32*
Cn1nc(-c2ccc(Cl)cc2)c2cc(C(=O)NCCN3CCOCC3)sc21,.,86*,-4,-86,-34
Cc1cc(C)c(NC(=O)Cn2nc(-c3ccccc3)nc2-c2ccccc2)c(C)c1,0,18,-3,-18,2
CCN1CCN(c2cc(C(C)(C)C)nc3c(-c4ccccc4)c(C)nn23)CC1,.,-5,-1,5,-4
CC(=O)c1cccc(N(C(=O)CS(=O)CC(=O)Nc2ccc(F)cc2)C(C(=O)NC2CCCCC2)c2ccc(C)o2)c1 (centres undefined),-1,9,0,-9,-2
Oc1ccc(C=NNC(=S)Nc2ccc(F)cc2)c(O)c1,32*,26,0,-26,0
COc1ccc2oc(=O)c(C(=O)Nc3ccccc3O)cc2c1,78*,.,18,.,7
Cc1cc(NC(=O)/C=C/c2ccccc2Cl)n(-c2nc3ccccc3[nH]2)n1,2,96*,-2,-96,-22
COC(=O)c1ccc(C)c(NS(=O)(=O)c2cn(C)nc2C)c1,-1,-4,-1,4,-10
O=C(O)CN1C(=O)c2ccc(C(=O)c3ccccc3)cc2C1=O,-4,-14,-1,14,-8
CC(=O)c1ccc(-c2ccc(C(=O)Nc3nc(-c4ccccn4)cs3)o2)cc1,-22,81*,-1,-81,-34
Cc1nn(-c2ccccc2)c(C)c1NC(=O)COC(=O)c1ccc(Cl)c(S(N)(=O)=O)c1,65*,20,1,-20,-4
COc1ccc(NS(=O)(=O)c2ccc(O)c(NC(=O)c3cc4c(C)nn(-c5ccc(F)cc5)c4s3)c2)cc1,-4,77*,0,-77,1
CNC(=S)N/N=C/c1cc(Br)cc(Br)c1O,-1,3,-3,-3,-2
O=C(CC1C(=O)NCCN1Cc1ccc(-c2ccccc2)cc1)NCc1ccccc1 (centres undefined),0,6,0,-6,-2
COc1ccc(/C=C2\SC(=O)N(CC(=O)Nc3ccccc3O)C2=O)cc1OC,-10,-19,-1,19,3
CCOC(=O)c1cc2c(C(F)(F)F)cc(-c3ccccc3)nc2o1,.,76*,0,-76,-3
COCCCN1C(=O)c2ccc(C(=O)NCc3ccccn3)cc2C1=O,-2,2,-3,-2,3
O=C(NCC(c1ccco1)N1CCc2ccccc2C1)c1ccc(F)cc1 (centres undefined),.,-24,-1,24,-11
CC(C)c1cc(C(=O)N2CCCC(N3CCN(c4ccc(F)cc4)CC3)C2)n(C)n1 (centres undefined),-3,49,-1,-49,2
O=C(CCSCCC(=O)NN=Cc1ccccc1O)NN=Cc1ccccc1O,.,-12,-2,12,36*
